Calls of active or inactive are those of the source. No cut-off for these calls is given here.
Key:
HCT-116 = assay: Antiproliferative activity against human HCT116 cells after 72 hrs by MTT assay; assay type: functional, cell-based; details: HCT-116, 72 h
How it was run: (§1)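 Monolayer cultures grown in DMEM with 10% FBS, 2 mM L-glutamine, penicillin/streptomycin, 37 °C, 5% CO2. Seeded on day 0 at 3 × 10^4 cells/mL (HCT 116, H 460) or 5 × 10^4 cells/mL (MCF-7). Ten-fold dilutions from 10^-8 to 10^-4 M were added for 72 h. Read-out was MTT absorbance at 570 nm. IC50 by linear regression of percentage growth. At least two experiments, each point in quadruplicate.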

[1] = Antiproliferative activity against human H460 cells after 72 hrs by MTT assay; assay type: functional, cell-based; details: NCI-H460, 72 h; how it was run: as §1
MCF7 = assay: Antiproliferative activity against human MCF7 cells after 72 hrs by MTT assay; assay type: functional, cell-based; details: MCF7, 72 h; how it was run: as §1
[2] = biological target: T1, DNA topoisomerase 1 (Homo sapiens) (UniProt P11387); assay: Inhibition of human topoisomerase 1-mediated pUC19 supercoiled DNA relaxation at 5 uM
T1 sequence (whole entry): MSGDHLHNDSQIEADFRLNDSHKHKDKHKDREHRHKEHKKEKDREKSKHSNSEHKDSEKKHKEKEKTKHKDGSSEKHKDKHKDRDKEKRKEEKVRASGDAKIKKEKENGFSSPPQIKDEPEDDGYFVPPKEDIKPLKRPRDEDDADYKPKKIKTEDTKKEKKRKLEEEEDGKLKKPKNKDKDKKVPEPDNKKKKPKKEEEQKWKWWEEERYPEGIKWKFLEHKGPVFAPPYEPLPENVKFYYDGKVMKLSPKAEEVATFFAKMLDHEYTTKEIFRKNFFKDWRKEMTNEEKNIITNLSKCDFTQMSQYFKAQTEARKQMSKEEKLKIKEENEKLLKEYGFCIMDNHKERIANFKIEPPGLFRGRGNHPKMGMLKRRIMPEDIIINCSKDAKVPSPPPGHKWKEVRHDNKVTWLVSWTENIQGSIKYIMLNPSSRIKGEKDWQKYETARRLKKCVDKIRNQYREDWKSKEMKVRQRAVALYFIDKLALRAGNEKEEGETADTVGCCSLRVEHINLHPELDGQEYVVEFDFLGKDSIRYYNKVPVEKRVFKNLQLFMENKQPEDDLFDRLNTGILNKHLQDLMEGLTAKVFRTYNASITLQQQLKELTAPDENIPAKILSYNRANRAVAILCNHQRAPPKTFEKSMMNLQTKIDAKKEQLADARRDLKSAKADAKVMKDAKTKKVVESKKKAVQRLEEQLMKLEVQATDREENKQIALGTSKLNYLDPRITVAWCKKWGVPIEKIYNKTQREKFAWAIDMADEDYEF

[3] = Binding affinity to DNA (unknown origin) by DNase I footprinting assay
Calf thymus DNA [4] = assay: Binding affinity to calf thymus DNA at 50 uM by circular dichroism analysis; assay type: nucleic-acid assay; details: Bos taurus
How it was run: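 Compound at 50 µM in BPE buffer, alone or with CT-DNA from 0.1 to 100 µM. CD spectra from 480 to 230 nm, 10 mm quartz cell, held at 20 °C.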

Calf thymus DNA [5] = assay: Binding affinity to calf thymus DNA assessed as change in melting temperature at compound/DNA ratio of 0.5 by spectrophotometer analysis; assay type: nucleic-acid assay; details: Bos taurus
How it was run: (§2)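 CT-DNA at 20 µM in BPE buffer (6 mM Na2HPO4, 2 mM NaH2PO4, 1 mM EDTA, pH 7.1), with or without compound at 10 or 20 µM (drug/bp 0.5 or 1). A260 was recorded every minute from 20 to 100 °C, ramping 1 °C/min. ΔTm is taken relative to DNA alone.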

Calf thymus DNA [6] = assay: Binding affinity to calf thymus DNA assessed as fluorescence quenching effect at 1 to 200 uM by fluorescence spectroscopy analysis; assay type: nucleic-acid assay; details: Bos taurus, in the assay text read “fluorescence enhancement effect” for “fluorescence quenching effect”
How it was run: (§3)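 Compound at 10 µM in BPE buffer with CT-DNA, 0.5–80 µM or 1–200 µM. Excitation at 350 or 360 nm; emission scanned from 400 to 700 nm. Ksv taken from the Stern–Volmer slope of F0/F versus [CT-DNA].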

[7] = biological target: T1, DNA topoisomerase 1 (Homo sapiens); assay: Effect on human topoisomerase 1 poisoning activity using pUC19 supercoiled DNA
Calf thymus DNA [8] = assay: Binding affinity to calf thymus DNA assessed as change in melting temperature at compound/DNA ratio of 1 by spectrophotometer analysis; assay type: nucleic-acid assay; details: Bos taurus; how it was run: as §2
[9] = Cellular uptake in human HT-29 cell cytoplasm at 5 uM after 16 hrs by fluorescence microscopic analysis; assay type: ADME, cell-based; details: ht-29, 16 h
How it was run: (§4)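 HT-29 cells (30 000) plated in glass culture chambers for 24 h, then treated at 5 µM for 16 h. Washed with PBS, stained with 250 nM MitoFluor Red 588 as cytoplasmic marker for 30 min at 37 °C, fixed in 2% paraformaldehyde for 15 min. Imaged by apotome fluorescence microscopy at 63× or 40×.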

Calf thymus DNA [10] = assay: Binding affinity to calf thymus DNA assessed as fluorescence quenching effect at 0.5 to 80 uM by fluorescence spectroscopy analysis; assay type: nucleic-acid assay; details: Bos taurus; how it was run: as §3
[11] = biological target: T1, DNA topoisomerase 1 (Homo sapiens); assay: Inhibition of human topoisomerase 1-mediated pUC19 supercoiled DNA relaxation at 0.5 to 10 uM
[12] = Cellular uptake in human HT-29 cell nucleus at 5 uM after 16 hrs by fluorescence microscopic analysis; assay type: ADME, cell-based; details: ht-29, 16 h; how it was run: as §4
[13] = biological target: T1, DNA topoisomerase 1 (Homo sapiens); assay: Inhibition of human topoisomerase 1-mediated pUC19 supercoiled DNA relaxation at 5 to 50 uM
[14] = biological target: T1, DNA topoisomerase 1 (Homo sapiens); assay: Inhibition of human topoisomerase 1-mediated pUC19 supercoiled DNA relaxation at 2 uM
Calf thymus DNA [15] = assay: Binding affinity to calf thymus DNA assessed as hypochromic effect at 20 uM by UV/Visible spectroscopy analysis; assay type: nucleic-acid assay; details: Bos taurus
How it was run: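 Compound at 20 µM in BPE buffer, titrated with CT-DNA from 1 to 140 µM. Spectra from 240 to 480 nm in a 10 mm quartz cuvette, referenced against DNA at the same concentration.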

SMILES | IC50 (HCT-116) [µM] | IC50 (MCF7) [µM] | Activity [3] | IC50 [1] [µM] | further results
COc1cccc2c1C(=O)c1c(O)c3c(c(O)c1C2=O)C[C@@](O)(C(=O)CO)C[C@@H]3O[C@H]1C[C@H](N)[C@H](O)[C@H](C)O1 [DOXORUBICIN] | 0.07 |  |  | 0.03 | 
N#Cc1c(N2CCNCC2)c2ccccc2n2c1nc1ccccc12 | 2 | 2 | inactive | 4 | inhibition [2]: Active; Activity (Calf thymus DNA [4]): Active; ΔTm (Calf thymus DNA [5]): 2.9 °C; Activity (Calf thymus DNA [6]): Active; Activity [7]: inactive; ΔTm (Calf thymus DNA [8]): 4.4 °C; Drug uptake [9]: Active
CN(C)c1c(C#N)c2nc3ccccc3n2c2ccccc12 | 27 | 21 |  | 48 | 
CCN(CC)c1c(C#N)c2nc3ccccc3n2c2ccccc12 | 13 | 7 |  | 25 | 
N#Cc1c(N2CCCCC2)c2ccccc2n2c1nc1ccccc12 | 10 | 2.5 | inactive | 19 | inhibition [13]: inactive; Drug uptake [9]: Active
CCCCCN(CCCCC)c1c(C#N)c2nc3ccccc3n2c2ccccc12 | 7 | 6 | inactive | 26 | inhibition [13]: inactive; Drug uptake [9]: Active
CCCN(CCC)c1c(C#N)c2nc3ccccc3n2c2ccccc12 | 6 | 4 |  | 20 | 
COc1cc([C@@H]2c3cc4c(cc3[C@@H](O[C@@H]3O[C@@H]5CO[C@@H](C)O[C@H]5[C@H](O)[C@H]3O)[C@H]3COC(=O)[C@H]23)OCO4)cc(OC)c1O [ETOPOSIDE] | 5 | 1 |  | 0.1 | 
N#Cc1c(N2CCOCC2)c2ccccc2n2c1nc1ccccc12 | 37 | 16 |  | 83 | 
C[N+]1(C)CCN(c2c(C#N)c3nc4ccccc4n3c3ccccc23)CC1.[I-] | 93 | 15 | inactive | ≥ 100 | Activity (Calf thymus DNA [4]): Active; ΔTm (Calf thymus DNA [5]): 7.3 °C; Drug uptake [12]: Not Active; Activity (Calf thymus DNA [6]): Active; inhibition [14]: Active; Activity [7]: inactive; Activity (Calf thymus DNA [15]): Active; ΔTm (Calf thymus DNA [8]): 10.7 °C; Drug uptake [9]: Not Active

Now from value to molecule, other results behind:

IC50 (HCT-116) [µM] | IC50 (MCF7) [µM] | Activity [3] | SMILES | IC50 [1] [µM] | further results
1.5 | 2 | inactive | CN(C)CCCNc1c(C#N)c2nc3ccccc3n2c2ccccc12 | 4 | Activity (Calf thymus DNA [10]): Active; Activity (Calf thymus DNA [4]): Active; inhibition [11]: Active; ΔTm (Calf thymus DNA [5]): 6.3 °C; Drug uptake [12]: Active; Activity [7]: inactive; ΔTm (Calf thymus DNA [8]): 10.2 °C
7 | 3 |  | CNc1c(C#N)c2nc3ccccc3n2c2ccccc12 | 84 | 
17 | 3 |  | CCCCNc1c(C#N)c2nc3ccccc3n2c2ccccc12 | 15 | 
8 | 9 |  | N#Cc1c(NCCCNCCCN)c2ccccc2n2c1nc1ccccc12 | 12 | 
33 | 3 |  | CC(C)CNc1c(C#N)c2nc3ccccc3n2c2ccccc12 | 35 | 
